Data set [1] is described as follows: folding enthalpy; higher = less favourable; fluorescence melt of hairpins on a sequencing array, two-state fit. Particulars: sodium 0.088 M. Summed up: (§1)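 With Cy3 and quencher oligos annealed, library hairpins on a sequenced MiSeq flow cell were imaged for Cy3 fluorescence in 50 mM Na-HEPES pH 8.0, 25 mM NaCl, in 2.5 °C steps up to 60 °C. Melting temperature and folding enthalpy were derived from bootstrapped two-state fits of signals normalised to pre-quench Cy3 and to control constructs. Four replicates were combined by inverse variance, with fitted temperatures raised by 9.35 °C to match UV melts.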

A short description of data set [2]: melting temperature; fluorescence melt of hairpins on a sequencing array, two-state fit, raised by 9.35 °C to match UV melts. To be noted: sodium 0.088 M. Summed up:
as §1

On to GGCCGCGAAAGCGATGCC ((((((....)))..))), for which the folding enthalpy in data set [1] is -25.2 kcal/mol. For the same sequence, the Tm in data set [2] was found to be 59.3 °C.
On the same counts, the results for GGACCAGGAAACTAGTCC ((((.((....)).)))) are -26.9 kcal/mol and 36.4 °C.
The like results for GGCGGAGGAAACTTCGCC ((((.((....)).)))) were, in that order, -49.2 kcal/mol and 59 °C.
Regarding GCTAAGCGAAAGCGTGGC ((.(.((....)).).)), the folding enthalpy in data set [1] was -16.1 kcal/mol. Besides, in data set [2], the Tm came to 57.1 °C.
As for GCAGGGAAACCTGC (((((....))))), the folding enthalpy in data set [1] was -28.1 kcal/mol. The Tm in data set [2] was 62.7 °C.
On the same counts, the results for GGTAAGCGAAAGCTAACC (((.(((....))).))) are -33.4 kcal/mol and 50.1 °C.
With GACAGCGAAAGCTACGTC ((((((....)))..))), the folding enthalpy in data set [1] was -13.8 kcal/mol. The Tm in data set [2] was 39.8 °C.
The like results for GTGTGCGGAAACGCGTAC ((..(((....)))..)) were, in that order, -16.3 kcal/mol and 43.7 °C.
On the same counts, the results for GACCGCGGAAACACGGCC (.(((.(....).))).) are -22.2 kcal/mol and 37 °C.
As to GGACCACGAAAGTGTCC (((.(((....)))))), in data set [1], the folding enthalpy is -22 kcal/mol. In addition, the Tm in data set [2] was found to be 56.1 °C.
The like results for GAGGACGAAAGTCTCTC ((((((....))).))) were, in that order, -18 kcal/mol and 46.5 °C.
On to GATCATGTTGATGATC ((((((....)))))), for which the folding enthalpy in data set [1] was -41.2 kcal/mol. The Tm in data set [2] worked out at 48.4 °C.
For the sequence GATACGCGAAAGCGATC (((.(((....)))))), the folding enthalpy in data set [1] is -13.1 kcal/mol. In addition, the Tm in data set [2] came to 37.7 °C.
The like results for GAGCGAGGAAACTCGCCC (.(((((....))))).) were, in that order, -7.21 kcal/mol and 53.6 °C.
On the same counts, the results for GTCTACGAAAGTAGAGAC ((((((....)))..))) are -12.8 kcal/mol and 40.1 °C.
The like results for GAATGGCGAAAGCCTTTC (((.(((....))).))) were, in that order, -21 kcal/mol and 47.2 °C.
In the case of GCATCACGAAAGTGCTGC (((.(((....))).))), the folding enthalpy in data set [1] was -44 kcal/mol. Moreover, the Tm in data set [2] came to 52.4 °C.
For AGACGGAAACGTCT (((((....))))), the folding enthalpy in data set [1] was -21.2 kcal/mol. Besides, in data set [2], the Tm stood at 53.5 °C.
With GATCTAGCTATAGATC ((((((....)))))), the folding enthalpy in data set [1] is -40.2 kcal/mol. For the same sequence, the Tm in data set [2] amounted to 47.7 °C.
In the case of GCATATGGAAACATATGC (((((((....))))))), in data set [1], the folding enthalpy was -41.6 kcal/mol. Further, the Tm in data set [2] was 56.3 °C.
As for GACCACGAAAGTGCCGTC ((((((....)))..))), in data set [1], the folding enthalpy is -12 kcal/mol. Moreover, the Tm in data set [2] amounted to 33.6 °C.
On the same counts, the results for GCCAAGCGAAAGCTCGGC (((.(((....))).))) are -38.9 kcal/mol and 57.4 °C.
The like results for GTCGAACCGAAAGGTGAC (((..(((....)))))) were, in that order, -18 kcal/mol and 42 °C.
The like results for GTAGGCGAAAGCCAGTAC ((((((....)))..))) were, in that order, -8.17 kcal/mol and 27.4 °C.
GCCTGTGGAAACACAAGC ((.((((....)))).)): the folding enthalpy in data set [1] is -22.5 kcal/mol. In addition, the Tm in data set [2] is 38.6 °C.
As to GGTGTAGGAAACTGTACC (((..((....))..))), the folding enthalpy in data set [1] was -19.3 kcal/mol. The Tm in data set [2] is 29.6 °C.
With GCTTGGCGAAAGCAGAGC (((..((....))..))), the folding enthalpy in data set [1] was -18.2 kcal/mol. The Tm in data set [2] is 54 °C.
In the case of GCTAAAGGAAACCTTAGC (((((.(....).))))), the folding enthalpy in data set [1] was -25.8 kcal/mol. Besides, in data set [2], the Tm was 37.1 °C.
Consider GGCAGTGGAAACACTGTC (.(((((....))))).), for which, in data set [1], the folding enthalpy was -30.2 kcal/mol. Also, the Tm in data set [2] was found to be 54.1 °C.
For GCGAGAGCTCGC ((((....)))), the folding enthalpy in data set [1] is -12.8 kcal/mol. Moreover, the Tm in data set [2] was found to be 52.5 °C.
The like results for GAGCCCGGAAACGAGCTC ((((.((....)).)))) were, in that order, -35.8 kcal/mol and 50.2 °C.
On the same counts, the results for GCCACCGAAAGGTCGGC ((((((....))).))) are -29.9 kcal/mol and 59 °C.
On the same counts, the results for GGTTTGAAAAAACC (((((....))))) are -25 kcal/mol and 46.3 °C.
Regarding GATCAACTTCTTGATC ((((((....)))))), in data set [1], the folding enthalpy was -30 kcal/mol. Besides, in data set [2], the Tm was found to be 43.9 °C.
For GGAAGAGGAAACTCCTCC (((.(((....))).))), the folding enthalpy in data set [1] is -13.9 kcal/mol. Besides, the Tm in data set [2] was found to be 28 °C.
The like results for GGCTTTGGAAACAAAACC ((.((((....)))).)) were, in that order, -27.3 kcal/mol and 36.8 °C.
In the case of CGATGACGGAAACGTTCG (((..(((....)))))), the folding enthalpy in data set [1] was -29.1 kcal/mol. The Tm in data set [2] was determined as 36.7 °C.
